Data on 1 molecule can be found in ChEMBL document CHEMBL2417498, “Design and synthesis of 6,7-methylenedioxy-4-substituted phenylquinolin-2(1H)-one derivatives as novel anticancer agents that induce apoptosis with cell cycle arrest at G2/M phase” (Bioorg Med Chem, 2013).

In general, IC50 refers to the concentration needed to halve the response being measured. Read a high IC50 as lower potency.

Molecules are shown by their SMILES. Activity calls are given as the source filed them. The rule behind the calls is not given here.

The subject of experiment [1] is NCI-H460. The experiment is described as follows: Increase in CDK1 expression in human H460 cells after 24 hrs by Western blot analysis. In kind it is functional, cell-based. Summed up:
(§1)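 H460 cells exposed 24 h at the indicated concentrations; lysates cleared at 12,000 g, protein quantified by Bradford, resolved on 10% SDS-polyacrylamide gels, blotted to nitrocellulose and detected by chemiluminescence.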

The nature of experiment [2]: Cell cycle arrest in human H460 cells assessed as accumulation at sub G1 phase at 2.5 uM after 24 hrs by propidium iodide staining-based FACS analysis (reference value: 3.07%). Format: functional. The note with it: NCI-H460. The essentials:
(§2)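 H460 cells treated 24 h with 1.0, 2.5 or 5.0 µM; washed in PBS, fixed overnight in 70% ice-cold ethanol at −20 °C, stained 30 min in the dark with 0.1% Triton X-100, 0.2 mg/mL RNase and 20 µg/mL propidium iodide; DNA content by flow cytometry, phase distribution from histogram modelling.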

A short description of experiment [3]: Cell cycle arrest in human H460 cells assessed as accumulation at G2/M phase at 2.5 uM after 24 hrs by propidium iodide staining-based FACS analysis (reference value: 10.73%). Format: functional. The conditions noted are these: NCI-H460. Summed up: as §2
The test system of experiment [4] is HL-60. The experiment is described as follows: Cell cycle arrest in human HL60 cells assessed as accumulation at G0/G1 phase at 1 uM after 24 hrs by propidium iodide staining-based FACS analysis (reference value: 39.80%). Format: functional. (In general: In flow cytometry, cells or beads pass a laser one at a time.)
The nature of experiment [5]: Cell cycle arrest in human H460 cells assessed as accumulation at sub G1 phase at 1 uM after 24 hrs by propidium iodide staining-based FACS analysis (reference value: 3.07%). The note with it: NCI-H460. Format: functional. The essentials:
as §2

Experiment [6] is described as follows: Cell cycle arrest in human H460 cells assessed as accumulation at G2/M phase at 1 uM after 24 hrs by propidium iodide staining-based FACS analysis (reference value: 10.73%). In kind it is functional. The note with it: NCI-H460. Summed up:
as §2

Experiment [7] concerns HL-60. The experiment is described as follows: Cell cycle arrest in human HL60 cells assessed as accumulation at sub G1 phase at 1.0 uM after 24 hrs by propidium iodide staining-based FACS analysis (reference value: 0.35%). Format: functional.
Experiment [8] relates to HL-60. Description: Cell cycle arrest in human HL60 cells assessed as accumulation at sub G1 phase at 0.5 uM after 24 hrs by propidium iodide staining-based FACS analysis (reference value: 0.35%). Format: functional.
In experiment [9] the test system is NCI-H460. The experiment is described as follows: Induction of apoptosis in human H460 cells assessed as caspase3 cleavage at 1 to 5 uM by Western blot analysis. Format: functional, cell-based. The essentials: as §1
Background: A western blot detects proteins with antibodies after separation by electrophoresis.

Experiment [10] has as its system NCI-H460. The experiment is described as follows: Induction of apoptosis in human H460 cells assessed as appearance of apoptotic bodies at 1 to 5 uM after 24 hrs by Hoechst 33258 staining-based microscopy. Format: functional, cell-based. Summed up:
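H460 plated at 5×10⁴ cells/well and incubated 24 h with 1.0, 2.5 or 5.0 µM; stained with 5 µg/mL Hoechst 33258 for 10 min, washed twice in PBS, fixed in 4% paraformaldehyde 10 min at 25 °C; nuclei scored for chromatin condensation, fragmentation and apoptotic bodies by fluorescence microscopy; 0.1% DMSO control.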

Experiment [11] can be described thus: Cell cycle arrest in human H460 cells assessed as accumulation at S phase at 2.5 uM after 24 hrs by propidium iodide staining-based FACS analysis (reference value: 43.08%). In kind it is functional. The conditions noted are these: NCI-H460. Summed up: as §2
A short description of experiment [12]: Cytotoxicity against human 2774 cells after 48 hrs by MTT assay. In kind it is functional, cell-based. (Tetrazolium dyes change colour on reduction, which living cells bring about.)
Experiment [13] has as its system HL-60. Description: Cell cycle arrest in human HL60 cells assessed as accumulation at sub G1 phase at 0.25 uM after 24 hrs by propidium iodide staining-based FACS analysis (reference value: 0.35%). In kind it is functional.
Experiment [14] can be described thus: Cell cycle arrest in human H460 cells assessed as accumulation at G0/G1 phase at 1 uM after 24 hrs by propidium iodide staining-based FACS analysis (reference value: 46.19%). The note with it: NCI-H460. In kind it is functional. Summed up:
as §2

Experiment [15] deals with HL-60. Description: Induction of apoptosis in human HL60 cells assessed as appearance of nuclear fragmentation at 0.25 to 1 uM after 24 hrs by Hoechst 33258 staining-based microscopy. Format: functional, cell-based. The essentials: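 HL-60 seeded at 1×10⁵ cells/well, treated 24 h with 0.25, 0.5 or 1.0 µM; nuclei stained 10 min with 5 µg/mL Hoechst 33258, PBS-washed twice, fixed 10 min in 4% PFA at 25 °C; apoptotic morphology imaged by fluorescence microscopy against 0.1% DMSO-treated cells.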

Take `COc1ccc(-c2cc(=O)[nH]c3cc4c(cc23)OCO4)c(OC)c1`: the Activity entry in the experiment on NCI-H460 [1] is “Dose-dependent effect”; in [2], 11.7%; in experiment [3] it was 71.6%; with HL-60 [4], 12.46%; in experiment [5], 10.8%; in experiment [6], 54.4%. Moreover, the Activity in the experiment on HL-60 [7] stood at 19.65%; with HL-60 [8] it was 27.86%; in experiment [11], 18.8%; in the experiment with HL-60 [13] it was 13.88%; in experiment [14], 1.57%. The outcome with NCI-H460 [9], in the experiment with NCI-H460 [10] and in the experiment with HL-60 [15] was Active. For the same molecule, 400 nM corresponded to half-maximal inhibition in [12] (IC50).
